Calls of active or inactive are those of the source. The calls are words filed in the database; no cut-off is given here.
Legend:
HEp-2 [1] = test: Induction of apoptosis in human Hep2 cells assessed as decrease in Bcl-2 at 36 uM after 24 hrs by Western blot analysis in presence of NAC; assay type: functional, cell-based
Outline: (§1)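 Treatment: 36 µM for 0, 6, 12 or 24 h, alone or with 2.5 mM N-acetylcysteine or 500 U/mL catalase. Lysis 60 min at 4 °C in Hepes pH 7.4/1% Triton X-100 with phosphatase and protease inhibitors, spin 13000g. Lysates run on 12% SDS-PAGE, blotted to nitrocellulose, probed with polyclonal antibodies, HRP/DAB detection. Representative of ≥3 experiments.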

HEp-2 [2] = test: Induction of apoptosis in human Hep2 cells assessed as increase in p21/WAF1 level at 36 uM from 6 to 24 hrs by Western blot analysis in presence of NAC; assay type: functional, cell-based; outline: as §1
HEp-2 [3] = test: Induction of ROS generation in human Hep2 cells assessed as ratio of DCF-positive cells at 36 uM after 3 hrs relative to control; assay type: functional
Outline: (§2)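 Cells exposed to 36 µM for 0, 3, 6, 12 or 24 h, then loaded with DCF-DA (10 mM as printed) for 15 min at 37 °C. Harvested, resuspended in PBS and read by flow cytometry (ex 480 nm, em 525 nm). Result given as % DCF-positive cells. n = 3.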

HEp-2 [4] = test: Induction of ROS generation in human Hep2 cells assessed as ratio of DCF-positive cells at 36 uM after 24 hrs relative to control; assay type: functional; outline: as §2
HEp-2 [5] = test: Induction of apoptosis in human Hep2 cells assessed as increase in pro-apoptotic Bax protein at 36 uM after 24 hrs by Western blot analysis in presence of CAT; assay type: functional, cell-based; outline: as §1
HEp-2 [6] = test: Induction of apoptosis in human Hep2 cells assessed as increase in phospho-cdc25C (ser216) level at 36 uM from 6 to 24 hrs by Western blot analysis; assay type: functional, cell-based; outline: as §1
HEp-2 [7] = test: Induction of ROS generation in human Hep2 cells at 36 uM after 3 hrs relative to control; assay type: functional, cell-based; outline: as §2
HEp-2 [8] = test: Induction of apoptosis in human Hep2 cells assessed as increase in phospho-cdc2 (Tyr15) level at 36 uM from 6 to 24 hrs by Western blot analysis in presence of NAC; assay type: functional, cell-based; outline: as §1
HEp-2 [9] = test: Induction of apoptosis in human Hep2 cells assessed as cleaved caspase 3 level at 36 uM after 24 hrs by Western blot analysis in presence of NAC; assay type: functional, cell-based; outline: as §1
HEp-2 [10] = test: Induction of apoptosis in human Hep2 cells assessed as increase in p21/WAF1 level at 36 uM from 6 to 24 hrs by Western blot analysis; assay type: functional, cell-based; outline: as §1
HEp-2 [11] = test: Induction of apoptosis in human Hep2 cells assessed as increase in AIF level at 36 uM after 24 hrs by Western blot analysis in presence of NAC; assay type: functional, cell-based; outline: as §1
HEp-2 [12] = test: Induction of apoptosis in human Hep2 cells assessed as increase in cytochrome c at 36 uM after 12 hrs by Western blot analysis; assay type: functional, cell-based; outline: as §1
HEp-2 [13] = test: Induction of apoptosis in human Hep2 cells assessed as caspase activated DNase level at 36 uM after 24 hrs by Western blot analysis in presence of NAC; assay type: functional, cell-based; outline: as §1
HEp-2 [14] = test: Induction of apoptosis in human Hep2 cells at 36 uM after 24 hrs by MTT assay in presence of z-VAD-fmk pan-caspase inhibitor; assay type: functional, cell-based
Outline: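 HEp-2 cells in RPMI-1640 with 10% FBS at 37 °C, 5% CO2, seeded at 1.2 × 10^4 cells/well and grown 24 h. Pretreated 1 h with z-DEVD-fmk (5 µM, line 1) or z-VAD-fmk (10 µM, line 2), then exposed to 36 µM agent for 24 h, with DMSO below 0.05%. Cell inhibitory ratio read by MTT; n = 3, mean ± SD.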

HEp-2 [15] = test: Induction of apoptosis in human Hep2 cells assessed as increase in AIF level at 36 uM after 6 hrs by Western blot analysis; assay type: functional, cell-based; outline: as §1
HEp-2 [16] = test: Induction of apoptosis in human Hep2 cells assessed as increase in p21/WAF1 level at 36 uM after 24 hrs by Western blot analysis in presence of NAC; assay type: functional, cell-based; outline: as §1
HEp-2 [17] = test: Cell cycle arrest in human Hep2 cells assessed as accumulation at G2/M phase at 36 uM after 12 hrs using propidium iodide staining by flow cytometry; assay type: functional
Outline: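 ATCC HEp-2 in RPMI-1640 with 10% FBS at 37 °C, 5% CO2, exposed to 36 µM for 0, 6, 12 or 24 h. 1 × 10^6 cells were fixed in 70% ethanol at 4 °C for at least 12 h, then stained on ice in the dark for 30 min with 50 µg/mL PI plus 1 mg/mL RNase A. Read by flow cytometry, ≥10 000 cells per sample. SubG1 counted as the apoptotic fraction. n = 3.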

HEp-2 [18] = test: Induction of apoptosis in human Hep2 cells at 36 uM after 24 hrs by MTT assay in presence of Ac-LEHD-cmk caspase 9 inhibitor; assay type: functional, cell-based
Outline: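 Pretreatment: HEp-2 (1.2 × 10^4/well, plated 24 h earlier) given caspase-9 inhibitor Ac-LEHD-cmk at 5, 10 or 20 µM for 1 h. Then 36 µM for 24 h. Inhibitory ratio by MTT, n = 3, mean ± SD.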

HEp-2 [19] = test: Induction of apoptosis in human Hep2 cells assessed as decrease in mitochondrial membrane potential using rhodamine 123 staining at 36 uM after 24 hrs by FACScan flow cytometry in presence of N-acetyl-cysteine ROS scavenger; assay type: functional; design: scale not given: the % may be the effect or the level left
Outline: (§3)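 Membrane potential: HEp-2 exposed to 36 µM for 0–24 h, alone or with 2.5 mM N-acetylcysteine for 24 h. Cells collected into PBS with 1 µg/mL rhodamine-123, held 15 min at 37 °C, then read by flow cytometry for % rhodamine-123-bright cells. n = 3.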

HEp-2 [20] = test: Induction of apoptosis in human Hep2 cells assessed as increase in pro-apoptotic Bax protein at 36 uM after 24 hrs by Western blot analysis in presence of NAC; assay type: functional, cell-based; outline: as §1
HEp-2 [21] = test: Induction of apoptosis in human Hep2 cells assessed as fragmented DNA using acridine orange staining at 36 uM after 24 hrs by microscopic analysis; assay type: functional, cell-based
HEp-2 [22] = test: Induction of apoptosis in human Hep2 cells assessed as pro-caspase 3 level at 36 uM by Western blot analysis; assay type: functional, cell-based; settings: TDE = time-dependent effect; outline: as §1
HEp-2 [23] = test: Induction of apoptosis in human Hep2 cells assessed as decrease in mitochondrial membrane potential using rhodamine 123 staining at 36 uM after 24 hrs by FACScan flow cytometry; assay type: functional; design: scale not given: the % may be the effect or the level left; outline: as §3
HEp-2 [24] = test: Cytotoxicity against human Hep2 cells at 36 uM after 24 hrs by MTT assay; assay type: functional
Outline: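 Cells seeded at 1.2 × 10^4 per well in 96-well plates, grown 24 h, then treated over 10.7–81 µM for 6, 12, 24, 36 or 48 h. Viability read by MTT. DMSO kept below 0.05%. IC50 taken at 24 h.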

HEp-2 [25] = test: Induction of ROS generation in human Hep2 cells assessed as ratio of DCF-positive cells at 36 uM after 6 hrs relative to control; assay type: functional; outline: as §2
HEp-2 [26] = test: Induction of apoptosis in human Hep2 cells assessed as apoptotic bodies using acridine orange staining at 36 uM after 24 hrs by microscopic analysis; assay type: functional, cell-based

In the case of `C=C1C(=O)[C@]23[C@H](O)[C@H]1CC[C@H]2[C@@]12CO[C@]3(O)[C@@H](O)[C@@H]1C(C)(C)CC[C@@H]2O` [ORIDONIN], the Activity (HEp-2 [1]) is reported as “inactive”, the Activity (HEp-2 [2]) is reported as “inactive” and the Activity (HEp-2 [3]) is reported as 16.65%. The Activity (HEp-2 [4]) was 24.86%, the Activity (HEp-2 [5]) was “inactive” and the Activity (HEp-2 [6]) was “Active”. The Activity (HEp-2 [7]) was “Active”, the Activity (HEp-2 [8]) was “inactive” and the Activity (HEp-2 [9]) was “inactive”. The Activity (HEp-2 [10]) was “Active”, the Activity (HEp-2 [11]) was “inactive” and the Activity (HEp-2 [12]) was “Active”. For the same compound, the Activity (HEp-2 [13]) was “inactive”, the Activity (HEp-2 [14]) was “inactive” and the Activity (HEp-2 [15]) was “Active”. The Activity (HEp-2 [16]) was “inactive”, the Activity (HEp-2 [17]) was 40.57% and the Activity (HEp-2 [18]) was “Active”. The Activity (HEp-2 [19]) was 89.31%, the Activity (HEp-2 [20]) was “inactive” and the Activity (HEp-2 [21]) was “Active”. The Activity (HEp-2 [22]) was “tde”, the Activity (HEp-2 [23]) was 58.6% and the Activity (HEp-2 [24]) was 50%. The Activity (HEp-2 [25]) was 17.25% and the Activity (HEp-2 [26]) was “Active”.
